Activity calls are given as the source filed them. No cut-off for these calls is given here.

A short description of series [1]: Solubility of the compound. The format is physicochemical.
Series [2] can be described thus: Inhibition of RNA polymerase-sigma factor (unknown origin) interaction at 15 uM after 1 hr by ELISA. The method in brief: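 ELISA: purified full-length σA (250 nM in PBS) was coated overnight at 4 °C, then blocked with 1% (w/v) BSA in PBS at room temperature. After PBS/Tween-20 washes, rabbit anti-GST (1:2000) and then HRP goat anti-rabbit (1:2000) were each applied for 1 h at room temperature. TMB substrate was added, shaken for 6 min at room temperature, and absorbance read at 600 nm.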

The next series relates to Escherichia coli. Put plainly: Antibacterial activity against Escherichia coli DH5[alpha] assessed as growth inhibition at late exponential phase at 200 uM after 16 hrs. The series is classed as functional. The settings on record: for inhibition of growth at 200 µM: read-out: GI. The method in brief: (§1)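 Compounds were made up as 50 mM DMSO stocks and diluted in LB medium to 200 µM. Cultures were grown at 37 °C with 600 rpm shaking. OD600 was read every 10 min for 16 h, with LB as the blank. Samples were run in triplicate, and growth curves were compared with cells given equal amounts of DMSO.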

The test system of the next series is Bacillus subtilis. Put plainly: Antibacterial activity against Bacillus subtilis 168 assessed as growth inhibition at late exponential phase at 200 uM after 16 hrs. The series is classed as functional. The settings on record: for growth inhibition (GI): subsp. subtilis str. 168; for inhibition of growth at 200 µM: subsp. subtilis str. 168, 16 h, read-out: GI. The method, boiled down:
as §1

As for `COc1cc(OC)c2c(-c3ccccc3)c(-c3ccccc3)[nH]c2c1-c1nnc(-c2c(OC)cc(OC)c3c(-c4ccccc4)c(-c4ccccc4)[nH]c23)o1`, in series [1], the solubility entry is given as “ND(Insoluble)”.

Broadly, the inhibition is the drop in the measured response relative to a control, in per cent. Read a high inhibition as a strong effect. In turn, `COc1cc(OC)c2c(-c3ccc(Cl)cc3)c[nH]c2c1-c1nnc(-c2c(OC)cc(OC)c3c(-c4ccc(Cl)cc4)c[nH]c23)o1` gave an inhibition in series [2] of 17.8%. Moreover, the “growth inhibition (GI)” value in the series on Escherichia coli and in the series on Bacillus subtilis was “inactive” throughout.

`COc1cc(OC)c2c(-c3ccc(Cl)cc3)c[nH]c2c1C(=O)NNC(=O)c1c(OC)cc(OC)c2c(-c3ccc(Cl)cc3)c[nH]c12`: the inhibition in series [2] came out at 62.6%. The “growth inhibition (GI)” value with Escherichia coli is “inactive”. The inhibition of growth at 200 µM with Bacillus subtilis is 29.8%.

`COc1cc(OC)c2c(-c3ccc(Cl)cc3)c(C(=O)c3nnc(N(C)C)s3)[nH]c2c1` registered an inhibition in series [2] of 17.2%. Besides, in the series with Escherichia coli, the inhibition of growth at 200 µM came out at 10.6%. Besides, the “growth inhibition (GI)” value with Bacillus subtilis is “inactive”.

As to `COc1cc(OC)c2c(-c3ccccc3)c(-c3ccccc3)[nH]c2c1-c1nnc(-c2nnc(-c3c(OC)cc(OC)c4c(-c5ccccc5)c(-c5ccccc5)[nH]c34)o2)o1`, the solubility entry in series [1] is reported as “ND(Insoluble)”.

With `COc1cc(OC)c2c(-c3ccccc3)c(-c3ccccc3)[nH]c2c1C(=O)NNC(=O)c1c(OC)cc(OC)c2c(-c3ccccc3)c(-c3ccccc3)[nH]c12`, in series [1], the solubility result is reported as “ND(Insoluble)”.

In turn, `COc1cc(OC)c2c(-c3ccc(Br)cc3)c[nH]c2c1C(=O)NNC(=O)c1c(OC)cc(OC)c2c(-c3ccc(Br)cc3)c[nH]c12` had an inhibition in series [2] of 39.5%. Further, the inhibition of growth at 200 µM with Escherichia coli is 37.4%; in the series on Bacillus subtilis, 14.3%.

For the molecule `COc1cc(OC)c2c(-c3ccccc3)c(-c3ccccc3)[nH]c2c1C(=O)C(=O)NNC(=O)C(=O)c1c(OC)cc(OC)c2c(-c3ccccc3)c(-c3ccccc3)[nH]c12`, the solubility result in series [1] is recorded as “ND(Insoluble)”.

As for `COc1cc(OC)c2c(-c3ccc(Br)cc3)c(C(=O)C(=O)NNC(=S)N(C)C)[nH]c2c1`, the inhibition in series [2] amounted to 20.8%. For the same molecule, the inhibition of growth at 200 µM was found to be 70% in the series with Escherichia coli and 69.9% in the series with Bacillus subtilis.

For `COc1cc(OC)c2c(-c3ccc(Br)cc3)c[nH]c2c1-c1nnc(-c2c(OC)cc(OC)c3c(-c4ccc(Br)cc4)c[nH]c23)o1`, in series [2], the inhibition was 16.8%. Moreover, the “growth inhibition (GI)” value in the series on Escherichia coli and with Bacillus subtilis was “inactive” in each case.

In series [2], `COc1cc(OC)c2c(-c3ccc(Br)cc3)c(C(=O)c3nnc(N(C)C)s3)[nH]c2c1` came in with an inhibition of 19%. For the same molecule, the inhibition of growth at 200 µM in the series on Escherichia coli is 16.8%. Moreover, the “growth inhibition (GI)” value in the series on Bacillus subtilis was “inactive”.

Consider `COc1cc(OC)c2c(-c3ccc(Cl)cc3)c(C(=O)C(=O)NNC(=S)N(C)C)[nH]c2c1`, for which, in series [2], the inhibition was found to be 20.4%. Further, the inhibition of growth at 200 µM was 47% in the series with Escherichia coli and 32.5% in the series with Bacillus subtilis.

For `COc1cc(OC)c2c(-c3ccccc3)c(-c3ccccc3)[nH]c2c1C(=O)NNC(=O)C(=O)NNC(=O)c1c(OC)cc(OC)c2c(-c3ccccc3)c(-c3ccccc3)[nH]c12`, the solubility result in series [1] is “ND(Insoluble)”.

(Values after ChEMBL document CHEMBL3112520, “Synthesis and biological evaluation of 2,5-di(7-indolyl)-1,3,4-oxadiazoles, and 2- and 7-indolyl 2-(1,3,4-thiadiazolyl)ketones as antimicrobials” (Bioorg Med Chem, 2014).)
